# An excerpt weighted towards active compounds, which were near 3.8% of everything screened.
# CSC inhib – cancer stem cell viability inhibitors, primary screen, luminescence | cancer stem cell-like cells viability | inhibition, % at 7.5 µM | 300,000 tested, 1.1% active | AID 2717, 2010; in the data active means inhibition above about 75%; tested in HMLE shEcad cells
# MC4R antagonist – MC4R antagonists of cAMP signaling, primary screen, cell-based, TR-FRET, antagonist arm of biased-ligand search | Melanocortin receptor 4 (Homo sapiens), P32245 | AID 540295, 2011 | inhibition, % at 6.5 µM | MC4R-expressing cells, MTII-stimulated cAMP, LANCE TR-FRET | 360,000 tested, 0.48% active;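 active means inhibition above its plate's cutoff, the mean of tested wells on that plate plus 3 SD, cut at about 29% in these data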;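 further: 0% = Melanotan II alone and 100% = Melanotan II plus saturating MCL0020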
# Target sequence (P32245 whole entry, looked up): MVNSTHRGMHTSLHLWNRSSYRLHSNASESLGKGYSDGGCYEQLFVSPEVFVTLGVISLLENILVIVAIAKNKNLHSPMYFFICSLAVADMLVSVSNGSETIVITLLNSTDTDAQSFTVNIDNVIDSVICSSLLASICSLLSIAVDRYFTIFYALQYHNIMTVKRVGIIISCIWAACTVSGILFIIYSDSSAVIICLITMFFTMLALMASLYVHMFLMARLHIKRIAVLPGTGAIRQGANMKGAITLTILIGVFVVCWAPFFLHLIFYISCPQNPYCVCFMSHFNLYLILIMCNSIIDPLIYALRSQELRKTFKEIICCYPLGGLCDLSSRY
#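 material = U2OS cells stably expressing human melanocortin 4 receptor (MC4R) | also added = Melanotan II challenge | dosing = single nominal compound dose of 6.5 µM | detection = TR-FRET with Eu-cAMP and labeled anti-cAMP, 671 nm | replication = singlicate | timing = compound 30 min, challenge 1 h, detection 1 h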
# MC4R barr agon – MC4R agonists recruiting beta-arrestin, primary screen, cell-based, luminescence, agonist arm of biased-ligand search; U2OS MC4R beta-arrestin complementation; percent of melanotan II response, DMSO zero; Melanocortin receptor 4 (Homo sapiens), P32245; AID 540308, 2011; activation, % at 8.9 µM; 360,000 tested, 0.98% active;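 active means activation above a per-plate cutoff, the mean activation of sample wells on that plate plus 3 SD, cut at about 8% in these data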
# TMEM16A act – TMEM16A chloride channel activators or potentiators, primary screen, cell-based, HTS | B-score at 10 µM | AID 623877, 2012 | 340,000 tested, 0.3% active | HEK293 TMEM16A/YFP-H148Q/I152L, iodide quench fluorescence; active compounds read low | Anoctamin-1 (Mus musculus), Q8BHY3;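 active means fluorescence-ratio B-score plate-corrected deviation score at least 3 library SD below zero, with starting fluorescence score within 5 deviations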;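 further: channel opened by trigger with iodide after compound preincubation; score built on the fluorescence ratio of max minus min over baseline; more negative score means more quench and so TMEM16A activation or potentiation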
# Beta cell apopt – inhibitors of cytokine-induced beta cell apoptosis, primary screen, luminescence. protection from apoptosis, % (no concentration beside the values). AID 435005, 2010. INS-1E cytokine-induced death, ATP luminescence, 48 h; percent of positive-control rescue, neutral wells zero. 300,000 tested, 0.8% active;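 active means Every replicate reaches about 75%, or at least half do and their mean reaches it too, limit read from the data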;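 further: 0% = cytokine-treated negative control wells and 100% = positive control rescue; higher means more ATP so stronger rescue from cytokine killing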
# TMEM16A inh – TMEM16A chloride channel inhibitors, primary screen, cell-based, HTS; Anoctamin-1 (Mus musculus), Q8BHY3; HEK293 TMEM16A/YFP iodide influx fluorescence, ionomycin; normalized B-score (activity score, 25-100; higher = stronger inhibition) at 10 µM; 310,000 tested, 1.2% active; AID 588511, 2011;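 active means ratio plate-corrected score three or more library SD toward inhibition, starting fluorescence score within five deviations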;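 further: score derived from kinetic fluorescence span divided by baseline fluorescence per well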
# Starred values were filed as active, the others as inactive; i = inactive; ? = inconclusive; · = not tested or not shown; ! = not active in a repeat.
SMILES,CSC inhib,MC4R antagonist,MC4R barr agon,TMEM16A act,Beta cell apopt,TMEM16A inh
NC(=O)[C@@H]1CC2(CC(c3cccc(NC(=O)[C@H]4CCC(=O)N4)c3)=NO2)CN1C(=O)COc1ccc(Cl)cc1 (stereo partly specified),-23,6,-1,i,2,i
O=C1C(Nc2cccc(O)c2)=C(N2CCCCC2)C(=O)c2ccccc21,·,-6,-1,i,·,i
COc1ccc(-c2nnc(SCc3nc4ccccc4c(=O)[nH]3)o2)cc1,-11,-15,8.2*,i,-8,i
Cc1cnc(NC(=O)c2ccc3c(c2)OCCO3)s1,·,-9,-1,i,·,·
CNC1=C(N(C(C)=O)c2ccc(Br)cc2)C(=O)c2ccccc2C1=O,105*,-8,-1,i,131*,i
CN(C)C(CNc1ccc(S(C)(=O)=O)cc1[N+](=O)[O-])Cc1ccccc1 (stereo unspecified),10,7,1,i,·,i
CCc1nnc(NC(=O)c2ccc(S(=O)(=O)N3CCc4ccccc4C3)cc2)s1,4,1,1,i,-3,i
Cc1ccc2nc(-c3cccc(SC4CCCCC4)c3)c(NCc3ccccc3)n2c1,·,16,0,i,·,·
C/C(=N\NC(=O)c1cc(-c2cccs2)nc2ccccc12)c1ccccn1,136*,-10,-2,i,102*,i
CCCc1c(C(=O)Nc2ccc(F)cc2F)cnn1-c1ccccc1,-10,-2,-2,i,1,i
COc1ccccc1N1CCN(C(=O)c2oc3cc(C)cc(C)c3c2C)CC1,54,6,-2,i,-4,25*
Cc1cc(C)cc(NC(=S)Nc2ccc(Cl)c(Cl)c2)c1,41,-4,4,-9.6*,-1,100*
CCOC(=O)c1ccc(N=c2sc(C(=O)OC)cc(=O)n2CCCN2CCOCC2)cc1,101*!,12,-1,i,-1,i
C/C(=N\NC(N)=S)c1ccc2c(c1)OCCO2,-20,22,2,i,-1,i
COCCNC(=O)CN(C(=O)CCC(=O)Nc1ccccn1)c1ccc(C)cc1C,2,7,-1,i,-3,i
Cc1cc(Cl)ccc1OC(C)C(=O)NNC(=O)C1CCCCC1C(=O)O (stereo unspecified),-1,-1,-1,i,-2,i
Cc1sc2ncnc(NCC(C)(C)N3CCOCC3)c2c1C,-7,3,1,i,85*,i
CCOC(=O)c1sc(NNC(=O)c2ccc(C)cc2)nc1C,3,4,-3,i,-4,i
COc1cccc(N2CCN(S(=O)(=O)c3ccc4c(c3)NC(=O)CS4)CC2)c1,1,0,-2,i,-1,i
COc1ccc(-n2c(C)cc(C(=O)CSc3ccc(NC(C)=O)cc3)c2C)cc1,169*,-6,0,i,5,i
CCOc1cc(N2CCOCC2)c(OCC)cc1NC(=O)c1ccc(OC)c(S(=O)(=O)N2CCOCC2)c1,-14,0,-3,i,5,·
C[C@@H]1CN(S(=O)C(C)(C)C)[C@@H](CCO)/C1=C\CCO (stereo partly specified),·,3,1,·,·,·
CCNC(=O)N1CCC(c2nc3ccccc3s2)CC1,4,4,-1,i,3,i
COc1ccc(CNc2ccc(-c3ccccc3OC)nn2)cc1,7,4,-1,i,3,i
CC(C)(C)NC(=O)CSc1nc(-c2ccccc2)c(-c2ccccc2)[nH]1,·,14,8.8*,i,-4,i
SMILES,CSC inhib,MC4R antagonist,MC4R barr agon,TMEM16A act,Beta cell apopt,TMEM16A inh
CC1CCN(C(=O)CCNS(=O)(=O)c2ccc(Br)cc2)CC1,·,-1,-2,i,?,·
CCn1c(-c2ccc(C)cc2)nn(CC(=O)NCCc2ccccc2)c1=S,19,-4,-2,i,127*,i
CC1CC(C)CN(c2ncc3c(n2)CC(c2ccccc2Cl)CC3=O)C1 (stereo unspecified),84*,1,-2,i,9,i
N=C1SCC(=O)N1c1ccc(Cl)cc1,-2,-4,-2,i,·,i
CC1CCC(C(C)C)C(OC(=O)Cn2c(-c3ccccc3)[n+](C)c3ccccc32)C1 (stereo unspecified),17,-13,2,i,104*,100*
c1ccc(Oc2nc(-c3ccccn3)nc3ccccc23)cc1,3,4,0,i,47,i
Cc1csc(CNc2ncnc3ccc(-c4cccc(Cl)c4)cc23)c1,·,11,3,i,-4,·
Cc1ccc(-n2c(-c3ccccc3)cc(/C=N/NC(=O)CC#N)c2-c2ccccc2)cc1,19,·,·,·,123*,i
COc1ccc(OC)c(NC(=O)/C=C/c2ccc(S(=O)(=O)N3CCOCC3)cc2)c1,·,0,-1,i,·,·
CCSc1nnc(NC(=O)C(CC)(C(F)(F)F)C(F)(F)F)s1,36,12,-1,i,31,100*
Cc1cc(Cl)ccc1OC(C)C(=O)Nc1ccc(S(=O)(=O)Nc2cnc3ccccc3n2)cc1 (stereo unspecified),27,12,-1,i,0,100*
CN(Cc1ccc(F)cc1)C(=O)CN1CCN(S(=O)(=O)c2ccc3c(c2)OCCCO3)CC1,·,11,-2,·,·,·
O=S(=O)(Nc1c(S(=O)(=O)c2ccccc2)c2nc3ccccc3nc2n1C1CCCCC1)c1ccccc1,106*,-14,1,i,2,100*
C#CCOCCOCCOCCNc1nc(N2CCN(C(=O)CCCCCCCCCCNC(=O)[C@H](CCCCN)n3cc(CCO)nn3)CC2)nc(N2CCN(C(=O)CCCCCCCCCCNC(=O)[C@H](CCCN=C(N)N)n3cc(C[C@@H](C)CC)nn3)CC2)n1,135*,78*,-2,-22*,63,100*
O=C(Nc1sc2c(c1C(=O)O)CCCC2)c1ccc(F)cc1,12,19,1,i,1,i
CC1CC(C)CN(C(=O)CNS(=O)(=O)c2ccc(Br)s2)C1 (stereo unspecified),-10,-5,-1,i,2,i
CC(=O)N1CCc2cc(S(=O)(=O)NCCC3=CCCCC3)ccc21,·,0,-1,i,87*,i
